Results as given in paper PMC4186687 (Molecular Pharmaceutics, 2014).

Tests used:
SK-OV-3 cells [1] = experiment: Flow cytometry uptake with endocytic inhibitors; assay type: cell-based, human; conditions: F′-PEpYLGLD:[W5R4C]–SeNPs 1:10, SK-OV-3, 2 h, 37 °C, n = 3
SK-OV-3 cells [2] = experiment: Confocal microscopy on live cells; assay type: cell-based, human; conditions: F′-PEpYLGLD 5 μM with or without [W5R4C]–SeNPs 50 μM, SK-OV-3, 2 h, 37 °C
Method in brief: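 SK-OV-3 cells, maintained in EMEM with 10% FBS and 1% penicillin–streptomycin at 37 °C under 5% CO2, were grown overnight on coverslips (1 × 10^5 cells per well). Fluorescein-labelled peptide (5 μM), alone or with peptide-capped selenium nanoparticles (50 μM), was added in opti-MEM for 2 h at 37 °C. Slides were washed and nuclei were DAPI-stained. Fluorescence intensity was compared with probe alone, in triplicate.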

Row | Compound | effect on uptake of F′-PEpYLGLD loaded [W5R4C]–SeNPs (in words) (SK-OV-3 cells [1]) | further results
1 | C[C@@H]1[C@H](O)[C@@H](C)/C=C/C=C/CC/C=C/C=C/C=C/C=C/C(O[C@H]2O[C@H](C)[C@@H](O)[C@H](N)[C@@H]2O)CC2O[C@](O)(CC(O)C(O)CCC(O)CC(O)CC(O)CC(=O)O[C@H]1C)CC(O)C2C(=O)O (stereo partly shown) [nystatin] | – | inhibition of uptake of F′-PEpYLGLD loaded [W5R4C]–SeNPs (SK-OV-3 cells [1]): 52%
2 | CN(C)CCCN1c2ccccc2Sc2ccc(Cl)cc21 [chlorpromazine] | did not significantly decrease | –
3 | CCN(c1nc(N)c(C(=O)N=C(N)N)nc1Cl)C(C)C [EIA, 5-(N-ethyl-N-isopropyl)-amiloride] | – | inhibition of uptake of F′-PEpYLGLD loaded [W5R4C]–SeNPs (SK-OV-3 cells [1]): 40%
4 | F′-PEpYLGLD | – | intracellular fluorescence of F′-PEpYLGLD (confocal microscopy) (SK-OV-3 cells [2]): No green fluorescence
5 | methyl-β-cyclodextrin | did not significantly decrease | –
6 | CCN(CC)CCCC(C)Nc1ccnc2cc(Cl)ccc12 (stereo not shown) [chloroquine] | did not significantly decrease | –
7 | [N-]=[N+]=[N-].[Na+] [sodium azide] | did not alter | –
